Assay results as given in ChEMBL document CHEMBL1151701, “Discovery of new pyridoacridine alkaloids from Lissoclinum cf. badium that inhibit the ubiquitin ligase activity of Hdm2 and stabilize p53” (Bioorg Med Chem, 2008).
Activity calls are given as the source filed them. No cut-off for these calls is given here.

What was measured:
[1] = molecular target: T1, E3 ubiquitin-protein ligase Mdm2 (Homo sapiens, UniProt Q00987); assay: Inhibition of GST fused human Hdm2 assessed as polyubiquitylation by electrochemiluminescence assay
Method in brief: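 Cell-free ubiquitylation. Lysate GST-Hdm2 captured on glutathione-coated wells for 1 h at RT. E1/UbcH5B were pre-charged with ubiquitin, ATP and DTT in PBS for 30 min, then added with sample for 30 min at RT. Read-out was ruthenium anti-polyubiquitin electrochemiluminescence, normalised between no-inhibitor (0%) and EDTA (100%). Tested at 100–0.02 µg/mL in quadruplicate.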
Target sequence in this assay (Q00987 whole entry, the tested form may be a part): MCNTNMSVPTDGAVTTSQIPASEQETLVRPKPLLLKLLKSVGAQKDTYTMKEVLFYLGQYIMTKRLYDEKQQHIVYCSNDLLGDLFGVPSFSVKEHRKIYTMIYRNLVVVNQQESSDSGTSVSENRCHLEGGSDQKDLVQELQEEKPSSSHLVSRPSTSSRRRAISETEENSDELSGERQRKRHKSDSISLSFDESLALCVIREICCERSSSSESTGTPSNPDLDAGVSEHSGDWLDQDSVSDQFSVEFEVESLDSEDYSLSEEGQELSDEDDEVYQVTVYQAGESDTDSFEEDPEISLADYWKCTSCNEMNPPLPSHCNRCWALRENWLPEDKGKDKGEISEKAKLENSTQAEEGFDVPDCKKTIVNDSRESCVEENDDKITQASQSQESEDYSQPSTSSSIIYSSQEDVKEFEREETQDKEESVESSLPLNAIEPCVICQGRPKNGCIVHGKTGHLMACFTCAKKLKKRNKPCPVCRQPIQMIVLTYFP

[2] = molecular target: T1, E3 ubiquitin-protein ligase Mdm2; assay: Inhibition of GST fused human Hdm2 in human RPE cells after 8 hrs by immunoblotting; assay type: cell-based
Method in brief: (§1)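 Tert-immortalized human retinal pigment epithelial (RPE) cells exposed to compound (1–10 µM) or 50 µM ALLN for 8 h. Cells lysed in RIPA buffer, post-nuclear supernatants resolved by SDS-PAGE, then immunoblotted for p53, Hdm2 and β-actin as loading control.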
Target sequence in this assay (Q00987 whole entry, looked up, the tested form may be a part): as the sequence (Q00987 whole entry, the tested form may be a part) above

[3] = molecular target: T1, E3 ubiquitin-protein ligase Mdm2; assay: Inhibition of GST fused human Hdm2 in human RPE cells assessed as increase in p53 level after 8 hrs by immunoblotting; assay type: cell-based; method in brief: as §1
Target sequence in this assay (Q00987 whole entry, looked up, the tested form may be a part): as the sequence (Q00987 whole entry, the tested form may be a part) above

[4] = molecular target: T1, E3 ubiquitin-protein ligase Mdm2; assay: Inhibition of GST fused human Hdm2 expressed in p53 and mdm2-deficient mouse embryo fibroblasts under control of p53-independent promotor at 10 uM after 8 hrs by immunoblotting
Method in brief: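 p53−/−mdm2−/− mouse embryo fibroblasts transiently transfected with Hdm2 plasmid under a CMV promoter. 48 h later they were treated with 10 µM compound for 8 h, and Hdm2 and β-actin were measured by immunoblotting.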
Target sequence in this assay (Q00987 whole entry, looked up, the tested form may be a part): as the sequence (Q00987 whole entry, the tested form may be a part) above

[5] = molecular target: T1, E3 ubiquitin-protein ligase Mdm2; assay: Inhibition of GST fused human Hdm2 in human RPE cells at 10 uM after 8 hrs by immunoblotting
Target sequence in this assay (Q00987 whole entry, looked up, the tested form may be a part): as the sequence (Q00987 whole entry, the tested form may be a part) above

[6] = molecular target: T1, E3 ubiquitin-protein ligase Mdm2; assay: Inhibition of GST fused human Hdm2 in human RPE cells assessed as increase in p53 level at 10 uM after 8 hrs by immunoblotting
Target sequence in this assay (Q00987 whole entry, looked up, the tested form may be a part): as the sequence (Q00987 whole entry, the tested form may be a part) above

[7] = molecular target: T1, E3 ubiquitin-protein ligase Mdm2; assay: Inhibition of GST fused human Hdm2 in human RPE cells at 1 to 10 uM after 8 hrs by immunoblotting; assay type: cell-based; method in brief: as §1
Target sequence in this assay (Q00987 whole entry, looked up, the tested form may be a part): as the sequence (Q00987 whole entry, the tested form may be a part) above

[8] = molecular target: T1, E3 ubiquitin-protein ligase Mdm2; assay: Inhibition of GST fused human Hdm2 in human RPE cells assessed as increase in p53 level at 1 to 10 uM after 8 hrs by immunoblotting; assay type: cell-based; method in brief: as §1
[9] = molecular target: T1, E3 ubiquitin-protein ligase Mdm2; assay: Inhibition of Hdm2-mediated p53 degradation in human U2-OS cells co-transfected with p53-Hdm2 after 8 hrs by immunoblotting; assay type: cell-based; conditions: U2OS
[10] = molecular target: T1, E3 ubiquitin-protein ligase Mdm2; assay: Inhibition of Hdm2-mediated p53 degradation in human U2OS cells co-transfected with p53-Hdm2 at 50 uM after 8 hrs by immunoblotting; assay type: cell-based
[11] = molecular target: T1, E3 ubiquitin-protein ligase Mdm2; assay: Inhibition of GST fused human Hdm2 in human HCT 116 cells expressing wild type p53 assessed as prevention of N-acetyl-leucyl-leucyl-norleucinal-induced accumulation of ubiquitylated p53 accumulation; assay type: cell-based
U2OS = assay: Induction of apoptosis in human U2OS cells assessed as activation of p53-dependent transactivation by luciferase reporter gene assay at 1 to 10 uM after 22 hrs; assay type: functional, cell-based
Method in brief: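 U2OS-pG13 p53-reporter cells incubated 22 h with compound (1–10 µM) or 1 µg/ml adriamycin. Cells lysed in reporter lysis buffer and spun at 14,000 g for 20 min; luciferase activity of supernatant read as RLU. Mean and standard deviation of three independent experiments.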

[12] = Cytotoxicity against human RPE cells transformed with adenovirus E1A at 3 to 25 uM after 17 hrs by trypan blue exclusion assay; assay type: cell-based
Method in brief: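 Parental RPE and adenovirus E1A-transformed RPE cells incubated 17 h with compound (3–25 µM) or 1 µg/ml adriamycin. Cell death scored by trypan blue exclusion. Mean and standard deviation of three independent experiments.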

A9 = assay: Cytotoxicity against p53-deficient mouse A9 cells at 5 to 20 uM after 20 hrs by trypan blue exclusion assay; assay type: cell-based; conditions: a9, 20 h
Method in brief: (§2)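 p53-deficient (A9) and wild-type p53 (C8) mouse embryo fibroblasts treated 20 h with compound at 5–20 µM. Cell death by trypan blue exclusion. Mean and standard deviation of three independent experiments.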

[13] = Cytotoxicity against wild type p53-proficient mouse C8 cells at 5 to 20 uM after 20 hrs by trypan blue exclusion assay; assay type: cell-based; conditions: c8, 20 h; method in brief: as §2
HCT-116 [14] = assay: Cytotoxicity against p53-deficient human HCT 116 cells at 5 to 20 uM after 20 hrs by trypan blue exclusion assay; assay type: functional, cell-based
HCT-116 [15] = assay: Cytotoxicity against p53-proficient human HCT 116 cells at 5 to 20 uM after 20 hrs by trypan blue exclusion assay; assay type: functional, cell-based
[16] = Cytotoxicity against human RPE cells at 10 uM; assay type: cell-based; method in brief: as §1
[17] = molecular target: T1, E3 ubiquitin-protein ligase Mdm2; assay: Inhibition of GST fused human Hdm2 in human RPE cells assessed as increase in p53 level at 1 uM after 8 hrs by immunoblotting; assay type: cell-based; method in brief: as §1
[18] = Cytotoxicity against human RPE cells assessed as increase in p53 level at 10 uM after 8 hrs by immunoblotting; assay type: cell-based; method in brief: as §1

## CSC1=C(CCN)c2nc3ccccc3c3ccnc(c23)C1=O [DIPLAMINE B]
[1]
  IC50: 101 µM
[2]
  Activity: Dose-dependent effect
[3]
  Activity: Dose-dependent effect
[4]
  Activity: Active
[5]
  Activity: Active
[6]
  Activity: Active

## COc1c(C)c(CCN(C)C)c2c(c1OC)SSSSS2
[1]
  IC50: 121 µM
[7]
  Activity: inactive
[8]
  Activity: inactive

## NCCc1c2c(c3nccc4c3c1Nc1ccccc1-4)OCS2 [LISSOCLINIDINE B]
[2]
  Activity: Dose-dependent effect
[3]
  Activity: Dose-dependent effect
[4]
  Activity: Active
[9]
  Activity: Dose-dependent effect
[10]
  Activity: inactive
[11]
  Activity: Active
U2OS
  Activity: Dose-dependent effect
[12]
  Activity: Dose-dependent effect
A9
  Activity: Not Active
[13]
  Activity: Active
HCT-116 [14]
  Activity: inactive
HCT-116 [15]
  Activity: Active
[5]
  Activity: Active
[6]
  Activity: Active

## COc1cc(CCN)c2c(c1OC)SSSSS2 [VARACIN]
[1]
  IC50: > 295 µM
[7]
  Activity: inactive
[8]
  Activity: inactive

## COc1cc(CCN(C)C)c2c(c1O)SSSSS2 [ISOLISSOCLINOTOXIN B]
[1]
  IC50: 58.6 µM
[16]
  Activity: Toxic
[17]
  Activity: inactive
[18]
  Activity: Active
